From ChEMBL document CHEMBL1781892, “Microwave assisted synthesis and structure-activity relationship of 4-hydroxy-N'-[1-phenylethylidene]-2H/2-methyl-1,2-benzothiazine-3-carbohydrazide 1,1-dioxides as anti-microbial agents” (2011)

Legend:
Format in all cases: functional
Aspergillus flavus [1] = test: Antifungal activity against Aspergillus flavus using 1 x 10^5 spore/100 uL after 72 hrs by microdilution method
Aspergillus flavus [2] = test: Antifungal activity against Aspergillus flavus using 1 x 10^5 spore/100 uL assessed as 99.5% fungal killing of original inoculum after 72 hrs by microdilution method
Aspergillus niger [3] = test: Antifungal activity against Aspergillus niger using 1 x 10^5 spore/100 uL after 72 hrs by microdilution method
Aspergillus fumigatus [4] = test: Antifungal activity against Aspergillus fumigatus using 1 x 10^5 spore/100 uL assessed as 99.5% fungal killing of original inoculum after 72 hrs by microdilution method
Aspergillus niger [5] = test: Antifungal activity against Aspergillus niger using 1 x 10^5 spore/100 uL assessed as 99.5% fungal killing of original inoculum after 72 hrs by microdilution method
Aspergillus fumigatus [6] = test: Antifungal activity against Aspergillus fumigatus using 1 x 10^5 spore/100 uL after 72 hrs by microdilution method
Curvularia australiensis [7] = test: Antifungal activity against Drechslera australiensis using 1 x 10^5 spore/100 uL assessed as 99.5% fungal killing of original inoculum after 72 hrs by microdilution method
Trichoderma viride [8] = test: Antifungal activity against Trichoderma viride using 1 x 10^5 spore/100 uL assessed as 99.5% fungal killing of original inoculum after 72 hrs by microdilution method
Curvularia australiensis [9] = test: Antifungal activity against Drechslera australiensis using 1 x 10^5 spore/100 uL after 72 hrs by microdilution method
Trichoderma viride [10] = test: Antifungal activity against Trichoderma viride using 1 x 10^5 spore/100 uL after 72 hrs by microdilution method
[11] = Antifungal activity against Trichoderma reesei using 1 x 10^5 spore/100 uL assessed as 99.5% fungal killing of original inoculum after 72 hrs by microdilution method
[12] = Antifungal activity against Trichoderma reesei using 1 x 10^5 spore/100 uL after 72 hrs by microdilution method
In short: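 Spores washed from malt agar cultures with sterile 0.85% saline plus 0.1% Tween 80, adjusted to about 1.0×10^5 per 100 µl well. Compounds from a 1 mg/ml DMSO stock were serially diluted in malt broth with inoculum in 96-well plates and incubated 72 h at 28 °C. MIC is the lowest concentration with no visible growth under a binocular microscope. DMSO served as negative control.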

Staphylococcus aureus = test: Antibacterial activity against Staphylococcus aureus using 1 x 10^4 CFU/ml inoculum after 24 hrs by microdilution method
Bacillus cereus = test: Antibacterial activity against Bacillus cereus using 1 x 10^4 CFU/ml inoculum after 24 hrs by microdilution method
Bacillus subtilis = test: Antibacterial activity against Bacillus subtilis using 1 x 10^4 CFU/ml inoculum after 24 hrs by microdilution method
Bacillus thuringiensis = test: Antibacterial activity against Bacillus thuringiensis using 1 x 10^4 CFU/ml inoculum after 24 hrs by microdilution method
Escherichia coli = test: Antibacterial activity against Escherichia coli using 1 x 10^4 CFU/ml inoculum after 24 hrs by microdilution method
Pseudomonas aeruginosa = test: Antibacterial activity against Pseudomonas aeruginosa using 1 x 10^4 CFU/ml inoculum after 24 hrs by microdilution method

| SMILES | MIC (Aspergillus flavus [1]) [×10⁻² umol] | MFC (Aspergillus flavus [2]) [×10⁻² umol] | MIC (Aspergillus niger [3]) [×10⁻² umol] | MFC (Aspergillus fumigatus [4]) [×10⁻² umol] | MFC (Aspergillus niger [5]) [×10⁻² umol] | MIC (Aspergillus fumigatus [6]) [×10⁻² umol] | MFC (Curvularia australiensis [7]) [×10⁻² umol] | MFC (Trichoderma viride [8]) [×10⁻² umol] | MIC (Curvularia australiensis [9]) [×10⁻² umol] | MIC (Trichoderma viride [10]) [×10⁻² umol] | MFC [11] [×10⁻² µmol] | MIC [12] [×10⁻² µmol] | MIC (Staphylococcus aureus) [×10⁻² umol] | MIC (Bacillus cereus) [×10⁻² umol] | MIC (Bacillus subtilis) [×10⁻² umol] | MIC (Bacillus thuringiensis) [×10⁻² umol] | MIC (Escherichia coli) [×10⁻² umol] | MIC (Pseudomonas aeruginosa) [×10⁻² umol] |
| --- | --- | --- | --- | --- | --- | --- | --- | --- | --- | --- | --- | --- | --- | --- | --- | --- | --- | --- |
| c1ccc(-c2ccc(C(c3ccccc3)n3ccnc3)cc2)cc1 (stereo not given) [BIFONAZOLE] | 48 | 64 | 48 | 64 | 64 | 48 | 75 | 80 | 57.5 | 64 | 78 | 60.2 | – | – | – | – | – | – |
| C/C(=N\NC(=O)C1=C(O)c2ccccc2S(=O)(=O)N1)c1ccccc1Br | 90 | 177.7 | 93.2 | 157.3 | 186.8 | 83.8 | 158.4 | 142.4 | 76.3 | 75.6 | 147 | 74.8 | – | – | – | – | – | – |
| C/C(=N\NC(=O)C1=C(O)c2ccccc2S(=O)(=O)N1)c1ccc(Cl)c(Cl)c1 | 75.2 | 150.3 | 75.2 | 136.2 | 150.2 | 68.1 | 123.4 | 118.7 | 61.8 | 61.3 | 108 | 59.2 | – | – | – | – | – | – |
| C/C(=N\NC(=O)C1=C(O)c2ccccc2S(=O)(=O)N1)c1ccccc1Cl | 87.3 | 164.6 | 89.6 | 150.4 | 179.1 | 76.2 | 125.1 | 123.9 | 63.8 | 66.8 | 123 | 61.4 | 31.3 | 11.5 | 11.4 | 12.1 | 32.5 | – |
| C/C(=N\NC(=O)C1=C(O)c2ccccc2S(=O)(=O)N1)c1ccc(Br)cc1 | 93.7 | 173.2 | 96.4 | 191 | 188.5 | 85.7 | 143.9 | 188.2 | 77.5 | 74.4 | 130 | 74.9 | – | – | – | – | – | – |
| C/C(=N\NC(=O)C1=C(O)c2ccccc2S(=O)(=O)N1C)c1ccc(Cl)cc1Cl | 71.6 | 143.1 | 74.2 | 134.7 | 148.3 | 67.3 | 122.7 | 125 | 61.5 | 62.7 | 118 | 59.1 | – | – | – | – | – | – |
| C/C(=N\NC(=O)C1=C(O)c2ccccc2S(=O)(=O)N1)c1ccc(Cl)cc1Cl | 71.8 | 143.5 | 74.6 | 142.5 | 149 | 67.4 | 123.9 | 125.7 | 62 | 62.9 | 119 | 59.4 | – | – | – | – | – | – |
| C/C(=N\NC(=O)C1=C(O)c2ccccc2S(=O)(=O)N1C)c1ccc(Br)cc1 | 93.4 | 189.8 | 96 | 177 | >200 | 85.5 | 148.4 | 139.4 | 77.3 | 74.3 | 142 | 74.6 | – | – | – | – | – | – |
| C/C(=N\NC(=O)C1=C(O)c2ccccc2S(=O)(=O)N1C)c1ccc(Cl)c(Cl)c1 | 75 | 150 | 75 | 136.3 | 149.5 | 68.1 | 122.6 | 122.5 | 61.5 | 61.2 | 158 | 59 | – | – | – | – | – | – |
| NNC(=O)C1=C(O)c2ccccc2S(=O)(=O)N1 | >100 | >200 | >100 | >200 | >200 | >100 | >200 | >200 | >100 | >100 | > 200 | > 100 | – | – | – | – | – | – |
| CN[C@@H]1[C@H](O[C@H]2[C@H](O[C@H]3[C@H](O)[C@@H](O)[C@H](N=C(N)N)[C@@H](O)[C@@H]3N=C(N)N)O[C@@H](C)[C@]2(O)C=O)O[C@@H](CO)[C@H](O)[C@H]1O [STREPTOMYCIN] | – | – | – | – | – | – | – | – | – | – | – | – | 16.5 | 4.3 | 4.2 | 4.4 | 16.5 | 16.5 |
| CN1C(C(=O)NN)=C(O)c2ccccc2S1(=O)=O | >100 | >200 | >100 | >200 | >200 | >100 | >200 | >200 | >100 | >100 | > 200 | > 100 | – | – | – | – | – | – |
| C/C(=N\NC(=O)C1=C(O)c2ccccc2S(=O)(=O)N1C)c1ccccc1Br | 89.4 | 168.5 | 93.1 | 163.6 | 186 | 83.6 | 151.7 | 149.9 | 76.2 | 75.4 | 151 | 74.5 | – | – | – | – | – | – |
